Measurements as given in ChEMBL document CHEMBL4177526, “Discovery and structure activity relationship of the first potent cryptosporidium FIKK kinase inhibitor” (Bioorg Med Chem, 2017).

What was measured:
[1] = target: Phosphorylase b kinase gamma catalytic chain, skeletal muscle/heart isoform (Homo sapiens) (UniProt Q16816); assay: Inhibition of human PHKgamma1 (2 to 297 residues) assessed as residual activity at 500 nM in presence of 33P-ATP by filter binding assay relative to control
[2] = Inhibition of Cryptosporidium parvum CDPK1 using PLARTLSVAGLPGKK peptide as substrate by NADH coupled LDH-PK ATPase assay
Procedure, shortened: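 NADH-coupled LDH-PK ATPase read-out with 1.2 nM recombinant CpCDPK1, 0.25 mM ATP, 0.1 mM Syntide 2.0 peptide and 2 mM CaCl2. Inhibitors were made as 10 mM DMSO stocks and tested in 2-fold serial dilutions. IC50 is the average of triplicate experiments.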

[3] = target: Serine/threonine-protein kinase MARK2 (Homo sapiens) (UniProt Q7KZI7); assay: Inhibition of human MARK2 (2 to 691 residues) assessed as residual activity at 500 nM in presence of 33P-ATP by filter binding assay relative to control
[4] = target: Dual specificity tyrosine-phosphorylation-regulated kinase 1A (Homo sapiens) (UniProt Q13627); assay: Inhibition of human DYRK1A (1 to 502 residues) assessed as residual activity at 500 nM in presence of 33P-ATP by filter binding assay relative to control
[5] = target: Ribosomal protein S6 kinase alpha-1 (Homo sapiens) (UniProt Q15418); assay: Inhibition of human RSK1 (1 to 735 residues) assessed as residual activity at 500 nM in presence of 33P-ATP by filter binding assay relative to control
[6] = target: Serine/threonine-protein kinase Pink1, mitochondrial (Tribolium castaneum) (UniProt D6WMX4); assay: Inhibition of Tribolium castaneum PINK1 (1 to 570 residues) assessed as residual activity at 500 nM in presence of 33P-ATP by scintillation counting method relative to control
Serine/threonine-protein kinase Pink1, mitochondrial (Tribolium castaneum), sequence (D6WMX4 whole entry, the tested form may be a part): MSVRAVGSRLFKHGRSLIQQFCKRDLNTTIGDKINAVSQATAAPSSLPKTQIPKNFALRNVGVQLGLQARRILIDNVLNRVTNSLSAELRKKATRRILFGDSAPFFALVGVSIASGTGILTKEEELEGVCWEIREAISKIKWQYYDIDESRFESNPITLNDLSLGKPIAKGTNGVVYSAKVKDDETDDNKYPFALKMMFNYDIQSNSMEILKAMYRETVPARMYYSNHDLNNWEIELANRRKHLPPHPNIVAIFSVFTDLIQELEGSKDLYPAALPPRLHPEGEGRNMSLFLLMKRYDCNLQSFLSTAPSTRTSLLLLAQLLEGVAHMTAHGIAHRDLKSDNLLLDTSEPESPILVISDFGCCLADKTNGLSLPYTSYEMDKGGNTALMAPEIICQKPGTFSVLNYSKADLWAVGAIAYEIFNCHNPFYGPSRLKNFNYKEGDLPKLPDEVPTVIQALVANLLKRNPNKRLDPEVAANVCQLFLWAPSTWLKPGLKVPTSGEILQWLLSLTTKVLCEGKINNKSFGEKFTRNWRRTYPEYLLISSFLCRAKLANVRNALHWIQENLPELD

[7] = target: 3-phosphoinositide-dependent protein kinase 1 (Homo sapiens) (UniProt O15530); assay: Inhibition of human PDK1 (52 to 556 residues) assessed as residual activity at 500 nM in presence of 33P-ATP by filter binding assay relative to control
3-phosphoinositide-dependent protein kinase 1 (Homo sapiens), sequence (O15530 whole entry, the tested form may be a part): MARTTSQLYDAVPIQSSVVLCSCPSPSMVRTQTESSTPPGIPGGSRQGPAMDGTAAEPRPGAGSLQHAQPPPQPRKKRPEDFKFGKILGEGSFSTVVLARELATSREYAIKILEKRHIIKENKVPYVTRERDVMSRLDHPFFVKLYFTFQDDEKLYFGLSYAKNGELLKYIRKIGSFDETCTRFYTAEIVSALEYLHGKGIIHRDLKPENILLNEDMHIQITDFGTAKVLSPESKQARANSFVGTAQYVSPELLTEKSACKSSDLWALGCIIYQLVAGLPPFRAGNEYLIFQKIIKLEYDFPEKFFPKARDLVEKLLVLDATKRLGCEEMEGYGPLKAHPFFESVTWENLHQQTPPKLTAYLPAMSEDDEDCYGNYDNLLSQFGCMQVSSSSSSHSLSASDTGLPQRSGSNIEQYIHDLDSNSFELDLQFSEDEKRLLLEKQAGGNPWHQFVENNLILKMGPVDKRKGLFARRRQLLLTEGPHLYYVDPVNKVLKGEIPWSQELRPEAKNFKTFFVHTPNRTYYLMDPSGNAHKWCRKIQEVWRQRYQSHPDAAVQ

[8] = target: MAP/microtubule affinity-regulating kinase 4 (Homo sapiens) (UniProt Q96L34); assay: Inhibition of human MARK4 (1 to 367 residues) assessed as residual activity at 500 nM in presence of 33P-ATP by filter binding assay relative to control
[9] = target: Eukaryotic elongation factor 2 kinase (Homo sapiens) (UniProt O00418); assay: Inhibition of human EF2K (2 to 725 residues) assessed as residual activity at 500 nM in presence of 33P-ATP by filter binding assay relative to control
Eukaryotic elongation factor 2 kinase (Homo sapiens), sequence (O00418 whole entry, the tested form may be a part): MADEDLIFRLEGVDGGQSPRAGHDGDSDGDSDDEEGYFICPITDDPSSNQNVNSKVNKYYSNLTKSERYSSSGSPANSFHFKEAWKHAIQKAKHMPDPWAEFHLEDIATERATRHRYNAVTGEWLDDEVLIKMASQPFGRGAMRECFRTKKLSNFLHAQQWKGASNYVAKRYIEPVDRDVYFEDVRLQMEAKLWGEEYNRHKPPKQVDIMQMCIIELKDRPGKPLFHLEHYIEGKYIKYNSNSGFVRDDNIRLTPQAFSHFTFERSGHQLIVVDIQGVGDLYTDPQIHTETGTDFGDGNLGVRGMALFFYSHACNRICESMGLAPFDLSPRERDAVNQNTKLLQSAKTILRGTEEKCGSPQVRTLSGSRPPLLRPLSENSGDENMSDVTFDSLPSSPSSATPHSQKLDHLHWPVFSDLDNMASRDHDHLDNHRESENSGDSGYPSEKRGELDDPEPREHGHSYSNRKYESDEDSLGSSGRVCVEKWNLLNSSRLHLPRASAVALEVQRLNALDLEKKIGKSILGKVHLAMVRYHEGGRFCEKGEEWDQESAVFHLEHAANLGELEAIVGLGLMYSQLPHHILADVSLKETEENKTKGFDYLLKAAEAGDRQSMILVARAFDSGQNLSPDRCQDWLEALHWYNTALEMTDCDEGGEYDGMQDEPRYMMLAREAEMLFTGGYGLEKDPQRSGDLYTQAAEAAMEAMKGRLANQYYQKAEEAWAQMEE

[10] = target: Mitogen-activated protein kinase 13 (Homo sapiens) (UniProt O15264); assay: Inhibition of human p38delta (1 to 365 residues) assessed as residual activity at 500 nM in presence of 33P-ATP by filter binding assay relative to control
Mitogen-activated protein kinase 13 (Homo sapiens), sequence (O15264 whole entry, the tested form may be a part): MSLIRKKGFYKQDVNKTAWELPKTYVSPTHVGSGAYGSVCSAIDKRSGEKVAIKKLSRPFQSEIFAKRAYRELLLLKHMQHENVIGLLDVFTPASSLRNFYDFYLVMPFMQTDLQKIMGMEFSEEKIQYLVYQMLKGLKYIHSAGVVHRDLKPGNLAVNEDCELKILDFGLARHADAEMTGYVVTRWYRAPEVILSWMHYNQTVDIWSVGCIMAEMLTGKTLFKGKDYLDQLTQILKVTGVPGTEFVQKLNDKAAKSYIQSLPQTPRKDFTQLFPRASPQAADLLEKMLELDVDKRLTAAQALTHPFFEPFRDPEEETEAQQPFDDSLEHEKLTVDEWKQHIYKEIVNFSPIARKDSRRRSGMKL

[11] = target: Calcium/calmodulin-dependent protein kinase type 1 (Homo sapiens) (UniProt Q14012); assay: Inhibition of human CAMK1 (2 to 369 residues) assessed as residual activity at 500 nM in presence of 33P-ATP by filter binding assay relative to control
Calcium/calmodulin-dependent protein kinase type 1 (Homo sapiens), sequence (Q14012 whole entry, looked up, the tested form may be a part): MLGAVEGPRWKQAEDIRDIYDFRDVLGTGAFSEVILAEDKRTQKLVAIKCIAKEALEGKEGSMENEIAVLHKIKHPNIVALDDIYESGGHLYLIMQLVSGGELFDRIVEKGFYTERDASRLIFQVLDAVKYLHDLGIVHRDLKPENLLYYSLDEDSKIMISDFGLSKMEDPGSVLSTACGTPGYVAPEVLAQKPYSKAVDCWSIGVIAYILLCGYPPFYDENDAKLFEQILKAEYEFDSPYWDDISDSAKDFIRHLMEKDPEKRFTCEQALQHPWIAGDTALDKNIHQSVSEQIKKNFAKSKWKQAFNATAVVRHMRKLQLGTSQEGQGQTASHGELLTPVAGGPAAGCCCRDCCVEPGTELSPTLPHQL

[12] = target: Serine/threonine-protein kinase 3 (Homo sapiens) (UniProt Q13188); assay: Inhibition of human MST2 (2 to 491 residues) assessed as residual activity at 500 nM in presence of 33P-ATP by filter binding assay relative to control
[13] = target: Mitogen-activated protein kinase 3 (Homo sapiens) (UniProt P27361); assay: Inhibition of human ERK1 (2 to 379 residues) assessed as residual activity at 500 nM in presence of 33P-ATP by filter binding assay relative to control
[14] = target: Serine/threonine-protein kinase SIK2 (Homo sapiens) (UniProt Q9H0K1); assay: Inhibition of human SIK2 (2 to 926 residues) assessed as residual activity at 500 nM in presence of 33P-ATP by filter binding assay relative to control
Serine/threonine-protein kinase SIK2 (Homo sapiens), sequence (Q9H0K1 whole entry, looked up, the tested form may be a part): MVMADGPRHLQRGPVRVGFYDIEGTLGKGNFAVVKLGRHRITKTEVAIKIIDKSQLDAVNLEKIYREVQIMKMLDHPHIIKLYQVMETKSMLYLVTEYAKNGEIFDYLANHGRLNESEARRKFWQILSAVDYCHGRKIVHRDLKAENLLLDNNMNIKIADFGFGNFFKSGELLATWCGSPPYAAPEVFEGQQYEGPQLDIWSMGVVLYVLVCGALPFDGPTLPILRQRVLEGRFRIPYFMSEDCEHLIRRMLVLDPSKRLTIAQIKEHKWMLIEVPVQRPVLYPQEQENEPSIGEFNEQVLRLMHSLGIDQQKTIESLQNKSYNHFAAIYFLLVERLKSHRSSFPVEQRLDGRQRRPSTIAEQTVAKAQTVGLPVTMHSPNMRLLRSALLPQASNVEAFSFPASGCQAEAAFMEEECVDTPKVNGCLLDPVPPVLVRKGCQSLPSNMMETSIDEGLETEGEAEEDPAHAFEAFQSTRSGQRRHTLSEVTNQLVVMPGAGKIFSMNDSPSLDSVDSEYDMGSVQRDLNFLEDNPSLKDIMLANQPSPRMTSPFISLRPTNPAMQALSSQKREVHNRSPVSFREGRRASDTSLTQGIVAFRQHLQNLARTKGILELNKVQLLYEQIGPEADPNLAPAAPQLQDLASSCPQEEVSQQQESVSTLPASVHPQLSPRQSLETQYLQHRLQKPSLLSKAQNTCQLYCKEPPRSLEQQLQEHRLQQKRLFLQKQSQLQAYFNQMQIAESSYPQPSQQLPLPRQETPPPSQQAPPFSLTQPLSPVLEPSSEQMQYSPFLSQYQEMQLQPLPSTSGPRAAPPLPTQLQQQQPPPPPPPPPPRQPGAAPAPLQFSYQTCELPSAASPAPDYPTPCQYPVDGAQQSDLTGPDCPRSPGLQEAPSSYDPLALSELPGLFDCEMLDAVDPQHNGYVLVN

[15] = test system: Serine/threonine-protein kinase PAK 2 (Homo sapiens), Q13177 [T402E]; assay: Inhibition of human PAK2 T402E mutant (1 to 524 residues) assessed as residual activity at 500 nM in presence of 33P-ATP by filter binding assay relative to control
[16] = target: Mitogen-activated protein kinase kinase kinase 11 (Homo sapiens) (UniProt Q16584); assay: Inhibition of human MLK3 (96 to 386 residues) assessed as residual activity at 500 nM in presence of 33P-ATP by filter binding assay relative to control
Mitogen-activated protein kinase kinase kinase 11 (Homo sapiens), sequence (Q16584 whole entry, looked up, the tested form may be a part): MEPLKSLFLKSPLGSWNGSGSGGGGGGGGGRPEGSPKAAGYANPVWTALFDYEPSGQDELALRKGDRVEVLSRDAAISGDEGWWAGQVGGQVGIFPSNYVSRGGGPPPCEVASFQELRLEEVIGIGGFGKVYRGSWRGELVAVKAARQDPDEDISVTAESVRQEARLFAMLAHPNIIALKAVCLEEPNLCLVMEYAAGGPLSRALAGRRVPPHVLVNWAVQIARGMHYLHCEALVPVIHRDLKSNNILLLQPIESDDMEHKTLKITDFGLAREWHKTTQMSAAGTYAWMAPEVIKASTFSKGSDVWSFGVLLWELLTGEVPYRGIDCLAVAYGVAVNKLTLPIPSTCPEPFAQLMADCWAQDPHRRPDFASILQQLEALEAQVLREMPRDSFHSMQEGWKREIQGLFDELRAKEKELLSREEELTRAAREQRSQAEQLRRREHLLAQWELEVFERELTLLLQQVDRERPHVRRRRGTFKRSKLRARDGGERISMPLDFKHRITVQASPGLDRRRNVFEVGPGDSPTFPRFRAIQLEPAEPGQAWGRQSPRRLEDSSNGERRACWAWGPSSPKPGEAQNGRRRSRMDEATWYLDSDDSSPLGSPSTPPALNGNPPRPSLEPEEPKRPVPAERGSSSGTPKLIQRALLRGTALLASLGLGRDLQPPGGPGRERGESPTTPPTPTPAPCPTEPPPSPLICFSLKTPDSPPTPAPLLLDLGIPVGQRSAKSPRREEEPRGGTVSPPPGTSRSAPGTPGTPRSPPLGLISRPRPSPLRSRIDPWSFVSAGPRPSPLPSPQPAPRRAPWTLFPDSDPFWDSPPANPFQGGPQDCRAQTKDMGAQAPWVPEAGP

[17] = target: MAP kinase-interacting serine/threonine-protein kinase 1 (Homo sapiens) (UniProt Q9BUB5); assay: Inhibition of human MNK1 (2 to 424 residues) assessed as residual activity at 500 nM in presence of 33P-ATP by filter binding assay relative to control
[18] = target: Serine/threonine-protein kinase pim-3 (Homo sapiens) (UniProt Q86V86); assay: Inhibition of human PIM3 (2 to 326 residues) assessed as residual activity at 500 nM in presence of 33P-ATP by filter binding assay relative to control
[19] = target: Serine/threonine-protein kinase 24 (Homo sapiens) (UniProt Q9Y6E0); assay: Inhibition of human MST3 (1 to 431 residues) assessed as residual activity at 500 nM in presence of 33P-ATP by filter binding assay relative to control
[20] = target: Discoidin domain-containing receptor 2 (Homo sapiens) (UniProt Q16832); assay: Inhibition of human DDR2 (467 to 854 residues) assessed as residual activity at 500 nM in presence of 33P-ATP by filter binding assay relative to control
[21] = target: Serine/threonine-protein kinase BRSK2 (Homo sapiens) (UniProt Q8IWQ3); assay: Inhibition of human BRSK2 (2 to 674 residues) assessed as residual activity at 500 nM in presence of 33P-ATP by filter binding assay relative to control
[22] = target: Dual specificity protein kinase CLK2 (Homo sapiens) (UniProt P49760); assay: Inhibition of human CLK2 (138 to 499 residues) assessed as residual activity at 500 nM in presence of 33P-ATP by filter binding assay relative to control
[23] = target: Vascular endothelial growth factor receptor 2 (Homo sapiens) (UniProt P35968); assay: Inhibition of VEGFR2 (unknown origin) assessed as residual activity at 500 nM relative to control
[24] = target: Mitogen-activated protein kinase 14 (Homo sapiens) (UniProt Q16539); assay: Inhibition of human p38alpha (1 to 360 residues) assessed as residual activity at 500 nM in presence of 33P-ATP by filter binding assay relative to control
Mitogen-activated protein kinase 14 (Homo sapiens), sequence (Q16539 whole entry, the tested form may be a part): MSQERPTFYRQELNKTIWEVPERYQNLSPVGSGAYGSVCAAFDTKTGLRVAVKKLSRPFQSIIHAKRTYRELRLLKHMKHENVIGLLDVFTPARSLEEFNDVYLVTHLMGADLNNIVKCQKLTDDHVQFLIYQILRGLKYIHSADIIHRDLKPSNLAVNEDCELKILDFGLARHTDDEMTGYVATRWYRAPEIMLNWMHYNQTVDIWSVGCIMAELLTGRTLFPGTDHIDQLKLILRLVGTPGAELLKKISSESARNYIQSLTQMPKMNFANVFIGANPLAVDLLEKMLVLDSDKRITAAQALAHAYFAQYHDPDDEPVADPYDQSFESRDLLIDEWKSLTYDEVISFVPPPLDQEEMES

[25] = Permeability in human Caco2 cells; assay type: ADME, cell-based; conditions: Caco-2, read-out: permeability
[26] = Efflux ratio of permeability in human Caco2 cells; assay type: ADME, cell-based; conditions: Caco-2

Activity [1]: 107%
IC50 [2]: 0.19 µM
Activity [3]: 134%
Activity [4]: 132%
Activity [5]: 128%
Activity [6]: 119%
Activity [7]: 118%
Activity [8]: 116%
Activity [9]: 115%
Activity [10]: 113%
Activity [11]: 112%
Activity [12]: 109%
Activity [13]: 106%
Activity [14]: 105%
Activity [15]: 103%
Activity [16]: 101%
Activity [17]: 99%
Activity [18]: 91%
Activity [19]: 91%
Activity [20]: 91%
Activity [21]: 89%
Activity [22]: 76%
Activity [23]: 41%
Activity [24]: 9%
Papp [25]: 110 nm/s
efflux ratio [26]: < 1
SMILES: Cc1cccc(-c2nc(N)sc2-c2ccc3ncccc3n2)c1
